Screens from PubChem.
CXCR6 inh: CXCR6 (human) receptor inhibition. O00574. AID 602244. CHO-K1 PathHunter CXCR6 beta-arrestin, luminescence. 360,000 tested, 0.36% active. inhibition, % at 20 µM; in the data active = inhibition above about 34%, passing the limit was not always enough;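 note: antagonist mode with CXCL16 agonist at 10 nM final; 0% = 10 nM CXCL16 with DMSO and 100% = unstimulated wells without agonist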
EBI2 block: antagonists of human EBI2 receptor; P32249; EBI2 beta-arrestin recruitment, luminescence, 7a,25-OHC stimulated; inhibition, % at 5 µM; 360,000 tested, 0.81% active; in the data active = inhibition above about 38%;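 note: enzyme fragment complementation signal reports receptor beta-arrestin coupling in cells; 0% = agonist plus DMSO wells and 100% = wells without agonist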
Target sequence (P32249 whole entry, looked up, the tested form may be a part): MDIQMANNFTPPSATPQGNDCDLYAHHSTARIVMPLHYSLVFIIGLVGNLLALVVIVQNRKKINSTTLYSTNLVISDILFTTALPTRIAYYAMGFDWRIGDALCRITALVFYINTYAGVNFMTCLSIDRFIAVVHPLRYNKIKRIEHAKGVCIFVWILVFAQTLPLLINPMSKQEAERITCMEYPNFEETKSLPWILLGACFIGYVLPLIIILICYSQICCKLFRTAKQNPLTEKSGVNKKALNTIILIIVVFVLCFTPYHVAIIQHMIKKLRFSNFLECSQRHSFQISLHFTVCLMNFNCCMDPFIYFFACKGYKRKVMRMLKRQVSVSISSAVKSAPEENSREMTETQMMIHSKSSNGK
APJ ag: activates the human apelin receptor APJ; CHO-K1 APJ PathHunter beta-arrestin, luminescence; 0% DMSO wells, 100% apelin; 330,000 tested, 0.11% active; activation, % at 20 µM; P35414; AID 2520;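 active = activation more than six SD over the plate average, tested at 20 µM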;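 note: 0% = DMSO alone and 100% = apelin-13 at 10 nM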
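Assay system – PathHunter CHO-K1 APJ (AGTRL-1) beta-arrestin reporter cells · Compound – one dose, 20 µM compound, 1% DMSO · Timing – compound 90 min 25 °C, reagent 1 h · Measured by – luminescence from split beta-galactosidase complementation, Galacton Star/Emerald II substrate · Measure – beta-arrestin recruitment to APJ as agonist activity, luminescent signal · Benchmarks – DMSO vs Apelin-13 10 nM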
APJ antagonist: blocks the human apelin receptor APJ; AID 2521; CHO-K1 APJ beta-arrestin complementation, luminescence; 330,000 tested, 0.32% active; P35414; inhibition, % at 20 µM;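 active = inhibition above about 40% at 20 µM, limit read from the data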;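 note: cells challenged with 10 nM apelin-13 agonist together with compound; plate controls were apelin-13 plus DMSO wells for no effect and DMSO wells lacking apelin-13 for full effect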
CCR6 antag: antagonists of human CCR6 receptor | P51684 | CHO-K1 CCR6 PathHunter beta-arrestin, luminescence, CCL20-stimulated | inhibition, % at 20 µM | 340,000 tested, 0.49% active;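 active = compounds whose inhibition of the agonist-driven luminescence signal at 20 µM reaches about 50%, limit read from the data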;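 note: cells stimulated with CCL20 at 14 nM final; plate controls were DMSO with CCL20 for no effect and DMSO without agonist for full effect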
FXN GAA850 act: activators of GAA850 frataxin (FXN) promoter | HEK293 lucGAA850 FXN promoter luciferase reporter, 24 h; percent of 10 µM SAHA response | activation, % at 6 µM | 360,000 tested, 0.56% active;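 active = activation above the average of all compounds screened plus 3 SD, cutoff fixed separately per campaign, cut at about 7.5% in these data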;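 note: 0% = DMSO wells and 100% = 10 µM SAHA wells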
EBI2 antag conf: EBI2 (human) antagonism, single concentration confirmation. shares compounds with EBI2 block. EBI2 beta-arrestin luminescence, 7a,25-OHC antagonism. inhibition, % at 5 µM. 2,400 tested, 29% active;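 active = inhibition of at least 50%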
EBI2 agonist: EBI2 agonism counter-screen; EBI2-expressing cells, agonist mode, luminescence, 60 min; 0% vehicle, 100% 7α,25-dihydroxycholesterol control; shares compounds with EBI2 block; activation, % at 5 µM; 2,400 tested, under 10 active;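 active = activation of at least 50%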
bGal counter: counter-screen for EBI2 antagonists: E. coli beta-galactosidase inhibition. 2,400 tested, 1% active. shares compounds with EBI2 block. inhibition, % at 5 µM. purified beta-galactosidase, luminescent Galacton Star, 15 min;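 active = replicate-average signal at least 3 plate SD below neutral wells, shown as high inhibition, flagging enzyme-inhibiting false positives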;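 note: 0% = DMSO wells with enzyme and 100% = wells lacking enzyme; higher means stronger loss of beta-gal luminescence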
Starred values were filed as active, the others as inactive; · = no result shown. An excerpt weighted towards active compounds, which were near 2% of everything screened.

SMILES | CXCR6 inh | EBI2 block | APJ ag | APJ antagonist | CCR6 antag | FXN GAA850 act | EBI2 antag conf | EBI2 agonist | bGal counter
COc1ccc2nc(SCC(C)=O)c(C#N)cc2c1 | -15.1 | 11.9 | 2.1 | -7.2 | -2.0 | 4.7 | · | · | ·
Cc1c(C(=O)N2CCCCC2)oc2ccc(Br)cc12 | -0.9 | 15.2 | -6.4 | -42.4 | 4.8 | 2.0 | · | · | ·
O=C(NCCc1ccccc1)c1nc2c(nnn2Cc2ccccc2Cl)c(=O)[nH]1 | 2.9 | 5.4 | -2.7 | -16.3 | -10.8 | 1.3 | · | · | ·
COC(=O)C1CCN(C(=O)COc2ccc(Cl)cc2)CC1 | 2.5 | 61.7* | 0.5 | 7.3 | -2.7 | -1.3 | 57.3* | 0.6 | 9.7
COc1ccc(OC)c(CCNC(=O)Cn2sc3nc(C)cc(C)c3c2=O)c1 | · | · | 4.0 | -19.0 | · | · | · | · | ·
c1ccc(N(c2ccccc2)c2nc(N3CCCC3)nc(-n3ccnc3)n2)cc1 | 8.6 | 39.6* | -3.8 | 26.9 | 33.9 | -2.5 | 37.7 | 2.8 | 1.3
CC(NCCS(=O)(=O)c1ccc(Cl)cc1)c1cccc(Cl)c1 (centres undefined) | 3.6 | 73.5* | 1.6 | 19.7 | 11.2 | 2.1 | 38.2 | 0.5 | 4.0
COc1ccc(OCC(=O)N2CCN(S(=O)(=O)c3ccc4c(c3)OCCO4)CC2)cc1 | -4.8 | 82.0* | · | · | · | 1.9 | 54.7* | -0.4 | -13.4
O=C(Nc1ccc(OC(F)F)cc1)c1ccccn1 | 10.2 | 0.6 | -1.1 | 8.8 | 5.8 | 0.6 | · | · | ·
COc1cccc(-c2csc(N3CCN(C(=O)Nc4ccc(Cl)cc4)CC3)n2)c1 | -17.9 | 41.7* | -1.4 | -2.0 | -11.7 | 1.9 | 21.7 | -0.7 | 2.0
O=C(COc1ccc(Cl)cc1)c1ccc(O)cc1O | -5.3 | 44.3* | -4.4 | 7.0 | 13.2 | 1.5 | 4.6 | 0.6 | 1.6
COC(=O)[C@]1(Cc2ccccc2)N[C@H](CN(C)C(=O)Nc2ccc(Cl)cc2)[C@@H]2C(=O)N(Cc3ccccc3)C(=O)[C@@H]21 | 5.1 | 9.7 | -3.9 | 5.6 | 10.3 | -1.9 | · | · | ·
O=C(Nc1ccc(Oc2ccccc2)nc1)C1CCCCN1Cc1cccc(OCCO)c1 (centres undefined) | -11.2 | 62.5* | -1.0 | -49.2 | 14.6 | 1.9 | 57.8* | 1.5 | 0.6
COc1ccc(Nc2ccc(Nc3ccc(OC)cc3)nn2)cc1 | -6.0 | 69.4* | 4.6 | 5.7 | 12.9 | 2.5 | 30.6 | 0.8 | -9.8
Cc1ccc(CONC(=O)c2ccc(OC(F)F)cc2)cc1 | -4.2 | 78.2* | 0.2 | 17.8 | 5.5 | 1.7 | 71.2* | 0.3 | 8.4
CC(C)c1ccc(C(C)NCCS(=O)(=O)c2ccc(Br)cc2)cc1 (centres undefined) | 6.1 | 77.7* | -3.2 | 9.8 | 27.5 | 1.4 | 61.2* | 0.4 | 4.5
CCOc1ccc(C(=O)C2CCN(C(=O)c3ccc([N+](=O)[O-])cc3)CC2)cc1 | -12.6 | 84.1* | 0.8 | -28.3 | -4.2 | 0.6 | 53.0* | -1.0 | -5.4
C=CCNC(=O)c1ccsc1N | · | -20.5 | · | · | · | · | · | · | ·
Cc1ccc(S(=O)(=O)N2CCN(C(=O)CCOc3ccccc3C)CC2)cc1C | 0.1 | 47.7* | 8.3 | 15.3 | -7.8 | -0.3 | 24.6 | 0.4 | 6.3
COc1ccc(N2CCN(S(=O)(=O)c3ccc4c(c3)OCCO4)CC2)cc1 | -3.2 | 0.1 | -4.9 | 5.1 | -11.1 | -1.9 | · | · | ·
COc1ccc(OCC(=O)N2CCN(S(=O)(=O)c3ccccc3[N+](=O)[O-])CC2)cc1 | -5.5 | 83.3* | -1.0 | -0.5 | 10.9 | 4.3 | 60.6* | -0.5 | -17.0
Cc1ccc(OCc2nnnn2-c2ccccc2)cc1 | 1.2 | 51.2* | 1.1 | 15.1 | 13.8 | 0.5 | 33.5 | 0.8 | 6.9
